# Reference: PMC4201344 (ACS Chemical Biology, 2014)
# Residue numbers refer to the chain shown, from its start. Entries after “also recorded” stand apart in the source; their conditions may differ.
# What was measured:
# [1] = molecular target: GluClβ T6′A (Caenorhabditis elegans, UniProt Q17328, T283A); assay: two-electrode voltage clamp, Xenopus laevis oocytes; type: cell-based, C. elegans; conditions: glutamate
# Procedure, shortened: (§1)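 C. elegans GluClβ (mammalian codon-optimised) in pGEMhe, mutated by QuikChange; T7 mRNA. […] Voltage clamp at −60 mV in Ca-free ND96, pH 7.5. […] Peak currents taken from baseline, normalised, averaged per concentration, and fit to Hill equation (EC50, nH).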
# [2] = molecular target: GluClβ A2′T (Caenorhabditis elegans, UniProt Q17328, A279T); assay: as above; type: cell-based, C. elegans; conditions: glutamate
# GluClβ A2′T, sequence (Q17328 23-434 A279T): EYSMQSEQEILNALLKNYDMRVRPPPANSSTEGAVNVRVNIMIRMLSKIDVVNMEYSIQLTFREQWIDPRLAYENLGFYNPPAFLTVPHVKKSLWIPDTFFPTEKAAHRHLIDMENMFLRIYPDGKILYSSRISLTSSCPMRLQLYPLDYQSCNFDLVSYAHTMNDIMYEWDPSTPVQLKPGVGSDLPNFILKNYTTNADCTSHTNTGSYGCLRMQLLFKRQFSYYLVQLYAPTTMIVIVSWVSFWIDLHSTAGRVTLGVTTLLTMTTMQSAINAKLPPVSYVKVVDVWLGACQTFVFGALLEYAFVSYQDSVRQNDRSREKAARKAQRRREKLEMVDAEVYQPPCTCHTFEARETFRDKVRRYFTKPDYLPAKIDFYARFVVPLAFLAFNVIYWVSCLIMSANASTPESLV
# Procedure, shortened: as §1
# [3] = molecular target: GluClβ T6′S, R40A (Caenorhabditis elegans, UniProt Q17328, R66A/T283S); assay: two-electrode voltage clamp, Xenopus laevis oocytes; type: cell-based, C. elegans; conditions: glutamate
# GluClβ T6′S, R40A, sequence (Q17328 23-434 R66A/T283S): as the sequence (Q17328 23-434 A279T) above, with R44A, T257A, T261S counted along it
# [4] = molecular target: GluClβ T6′S, R40E (Caenorhabditis elegans, UniProt Q17328, R66E/T283S); assay: two-electrode voltage clamp, Xenopus laevis oocytes; type: cell-based, C. elegans; conditions: glutamate
# GluClβ T6′S, R40E, sequence (Q17328 23-434 R66E/T283S): as the sequence (Q17328 23-434 A279T) above, with R44E, T257A, T261S counted along it
# Procedure, shortened: as §1
# [5] = molecular target: T1, GluClβ with α signal peptide, T6′S, Y156TAG Phe (Caenorhabditis elegans, UniProt Q17328, T283S/Y182F); assay: two-electrode voltage clamp, Xenopus laevis oocytes, nonsense suppression; type: cell-based, C. elegans; conditions: glutamate
# T1 sequence (Q17328 23-434 Y182F/T283S): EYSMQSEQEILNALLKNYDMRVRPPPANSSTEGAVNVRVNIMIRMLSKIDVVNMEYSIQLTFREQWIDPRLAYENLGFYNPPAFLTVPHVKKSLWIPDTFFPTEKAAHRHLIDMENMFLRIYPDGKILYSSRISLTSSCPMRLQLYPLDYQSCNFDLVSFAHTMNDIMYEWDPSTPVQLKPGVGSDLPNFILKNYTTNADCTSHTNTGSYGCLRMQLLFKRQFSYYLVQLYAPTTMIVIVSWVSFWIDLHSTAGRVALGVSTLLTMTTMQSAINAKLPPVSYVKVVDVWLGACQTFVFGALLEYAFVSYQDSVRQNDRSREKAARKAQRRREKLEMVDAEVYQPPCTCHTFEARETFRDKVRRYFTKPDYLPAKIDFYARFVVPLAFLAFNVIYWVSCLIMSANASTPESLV
# Procedure, shortened: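 Site-specific TAG codon, read by 74mer THG73 tRNA ligated to dCA-acylated amino acid; NVOC removed by 5 min xenon-lamp irradiation just before injection. Oocytes coinjected with 37.5 ng mRNA plus ~1 μg/μL tRNA at 48 and 24 h pre-recording; unacylated 76mer tRNA served as read-through control.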
# [6] = molecular target: T2, GluClβ T6′S, T203A/Y206F (Caenorhabditis elegans, UniProt Q17328, T229A/T283S/Y232F); assay: two-electrode voltage clamp, Xenopus laevis oocytes; type: cell-based, C. elegans
# T2 sequence (Q17328 23-434 T229A/Y232F/T283S): T1 sequence (Q17328 23-434 Y182F/T283S) with F160Y, T207A, Y210F
# [7] = molecular target: GluClβ L9′A (Caenorhabditis elegans, UniProt Q17328, L286A); assay: two-electrode voltage clamp, Xenopus laevis oocytes; type: cell-based, C. elegans; conditions: glutamate
# GluClβ L9′A, sequence (Q17328 23-434 L286A): as the sequence (Q17328 23-434 A279T) above, with T257A, L264A counted along it
# Procedure, shortened: as §1
# [8] = molecular target: GluClα receptor (Caenorhabditis elegans, UniProt G5EBR3); conditions: in the absence of ivermectin, Xenopus laevis oocytes; cited from earlier work
# GluClα receptor, sequence (G5EBR3 21-461): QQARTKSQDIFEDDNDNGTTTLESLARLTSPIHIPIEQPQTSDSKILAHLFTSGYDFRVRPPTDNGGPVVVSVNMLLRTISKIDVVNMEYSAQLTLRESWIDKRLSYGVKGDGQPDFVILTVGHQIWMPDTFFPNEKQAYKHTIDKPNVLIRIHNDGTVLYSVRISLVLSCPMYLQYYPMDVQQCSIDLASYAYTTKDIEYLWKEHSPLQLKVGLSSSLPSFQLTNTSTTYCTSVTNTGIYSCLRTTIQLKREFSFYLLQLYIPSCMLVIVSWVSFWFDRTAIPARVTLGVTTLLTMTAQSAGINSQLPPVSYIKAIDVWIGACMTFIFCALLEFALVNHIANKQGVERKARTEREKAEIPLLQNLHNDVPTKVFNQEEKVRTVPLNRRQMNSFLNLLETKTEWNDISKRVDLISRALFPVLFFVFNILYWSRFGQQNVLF
# [9] = test system: GluClβ T6′S, Y206TAG Me–Phe; assay: two-electrode voltage clamp, Xenopus laevis oocytes, nonsense suppression; type: cell-based, C. elegans; conditions: glutamate
# [10] = molecular target: GluClβ T6′S, S126A (Caenorhabditis elegans, UniProt Q17328, S152A/T283S); assay: two-electrode voltage clamp, Xenopus laevis oocytes; type: cell-based, C. elegans; conditions: glutamate
# GluClβ T6′S, S126A, sequence (Q17328 23-434 S152A/T283S): as the sequence (Q17328 23-434 A279T) above, with S130A, T257A, T261S counted along it
# [11] = test system: GluClβ T6′S, Y206TAG F1–Phe; assay: two-electrode voltage clamp, Xenopus laevis oocytes, nonsense suppression; type: cell-based, C. elegans; conditions: glutamate
# [12] = test system: GluClβ homomeric receptor, wild type; assay: two-electrode voltage clamp, Xenopus laevis oocytes; type: cell-based, C. elegans; conditions: high expressing mutants of GluClβ
# [13] = molecular target: GluClβ homomeric receptor, wild type (Caenorhabditis elegans, UniProt Q17328); assay: as above; type: cell-based, C. elegans; conditions: glutamate
# GluClβ homomeric receptor, wild type (Caenorhabditis elegans, UniProt Q17328), sequence (Q17328 23-434): as the sequence (Q17328 23-434 A279T) above, with T257A counted along it
# [14] = molecular target: T3, GluClβ A2′S (Caenorhabditis elegans, UniProt Q17328, A279S); assay: as above; type: cell-based, C. elegans; conditions: glutamate
# T3 sequence (Q17328 23-434 A279S): T1 sequence (Q17328 23-434 Y182F/T283S) with F160Y, A257S, S261T
# GluClβ T6′A, sequence (Q17328 23-434 T283A): as the sequence (Q17328 23-434 A279T) above, with T257A, T261A counted along it
compound,measurement,setting,value
N[C@@H](CCC(=O)O)C(=O)O [glutamate],EC50,[1],not functional; also recorded: very low response
same,EC50,[2],abolished glutamate-induced currents; also recorded: no response
same,EC50,[3],1.1 ± 0.1 mM
same,Hill,[3],2.1 ± 0.1
same,EC50,[4],nonfunctional; also recorded: no response
same,EC50,[5],17 ± 1 mM
same,Hill,[5],1.7 ± 0.1
same,Imax,[5],1–4 μA
same,EC50,[6]; glutamate,210 ± 10 µM
same,Hill,[6]; glutamate,2.2 ± 0.1
same,Ω,"[6]; mutant cycle analysis T203A, Y206F",1/37
same,ΔΔG,"[6]; mutant cycle analysis, coupling T203A/Y206F",2.1 kcal/mol
same,EC50,[7],constitutively active
same,activation by glutamate,[8],not activated
same,EC50,[9],98 ± 3 µM
same,Hill,[9],2.4 ± 0.1
same,Imax,[9],0.05–7 μA
same,EC50,[10],4.7 ± 0.1 mM
same,Hill,[10],2.5 ± 0.1
same,EC50,[11],640 ± 10 µM
same,Hill,[11],2.8 ± 0.1
same,Imax,[11],0.04–0.34 μA
same,concentration at which rapid desensitization occurs,[12],greater than 100 mM
same,Hill,[13],2.5 ± 0.2
same,EC50,[14],630 ± 10 µM
same,Hill,[14],2.0 ± 0.1
same,Imax,[14],0.6–6 μA
